Results reported in ChEMBL document CHEMBL1156295, “In vitro and in vivo photocytotoxicity of boron dipyrromethene derivatives for photodynamic therapy” (J Med Chem, 2010).
Activity calls are given as the source filed them. No cut-off for these calls is given here.

Tests used:
[1] = system: HSC-2; experiment: Cell cycle arrest in human HSC2 cells irradiated with 4.1 J/cm^2 broad spectrum light assessed as accumulation at G1 phase at 0.25 uM after 6 hrs by flow cytometry relative to control; type: functional
Outline: (§1)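 HSC-2 cells given compound for 2 h, then irradiated with broad-spectrum light (or kept dark). Floating plus trypsinized adherent cells collected at set times after irradiation. Fixed in 70% ice-cold ethanol overnight at 4 °C, then stained 30 min with 20 μg/mL RNase A and 1 μM SYTOX Green. 1 × 10^4 cells read by flow cytometry (488 nm laser, FL1 530/30).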

[2] = system: HSC-2; experiment: Cell cycle arrest in human HSC2 cells irradiated with 4.1 J/cm^2 broad spectrum light assessed as accumulation at sub-G1 phase at 0.25 uM after 4 hrs by flow cytometry relative to control; type: functional; outline: as §1
[3] = system: HSC-2; experiment: Cell cycle arrest in human HSC2 cells irradiated with 4.1 J/cm^2 broad spectrum light assessed as accumulation at sub-G1 phase at 0.25 uM after 8 hrs by flow cytometry relative to control; type: functional; outline: as §1
[4] = system: HSC-2; experiment: Cell cycle arrest in human HSC2 cells irradiated with 4.1 J/cm^2 broad spectrum light assessed as accumulation at G1 phase at 0.25 uM after 4 hrs by flow cytometry relative to control; type: functional; outline: as §1
[5] = system: HSC-2; experiment: Cell cycle arrest in human HSC2 cells irradiated with 4.1 J/cm^2 broad spectrum light assessed as accumulation at G2/M phase at 0.25 uM after 8 hrs by flow cytometry relative to control; type: functional; outline: as §1
[6] = Phototoxicity against human HK1 cells irradiated with 4.1 J/cm^2 broad spectrum light treated 2 hrs before irradiation measured after 24 hrs by MTT assay; type: functional, cell-based; details: HK-1, light or radiation study
Outline: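 HL60 at 15000 cells/well; HSC-2 and HK1 at 3000 cells/well, adhered overnight; phenol-red-free medium with 10% FBS. Compound tested at 0.001–100.0 μM from DMSO stock; controls 0.01% DMSO. After 2 h, irradiated with broad-spectrum light at 6.8 mW/cm2, or dark. After 24 h, MTT 4 h at 37 °C, formazan in DMSO, A570. Three determinations, mean ± SD.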

[7] = system: HSC-2; experiment: Induction of apoptosis in human HSC2 cells irradiated with 4.1 J/cm^2 broad spectrum light assessed as apoptotic cells at 0.5 uM after 4 hrs of irradiation by annexin V-FITC staining; type: functional
Outline: (§2)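 HSC-2 cells at 50% confluency in dishes, treated 2 h, then irradiated (4.1 J/cm2 broad spectrum) or kept dark. At intervals, floating and trypsinized cells pooled, washed in cold PBS, resuspended at 1 × 10^6 cells/mL in binding buffer. Stained 15 min in the dark at room temperature with annexin V-FITC and propidium iodide. 1 × 10^4 cells read by flow cytometry (FL1, FL3).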

[8] = Cellular uptake in human HSC2 cells assessed as intracellular localization in to cytoplasmic membrane at 100 nM by spinning disk confocal microscopy; type: ADME, cell-based; details: hsc-2, 0.1 µM
Outline: (§3)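 HSC-2 cells grown on glass coverslips, co-incubated at room temperature for 15–30 min with compound plus probe: ER-Tracker 100 nM, LysoTracker 500 nM or Rh123 100 nM. Rinsed in PBS. XY sections at 0.2 μm imaged; excitation 330–385 nm for ER/Lyso probes, 460–490 nm for Rh123, 520–550 nm for photosensitizer.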

[9] = system: HSC-2; experiment: Induction of apoptosis in human HSC2 cells irradiated with 4.1 J/cm^2 broad spectrum light assessed as apoptotic cells at 0.5 uM after 24 hrs of irradiation by annexin V-FITC staining; type: functional; outline: as §2
[10] = species on record: Gallus gallus; experiment: Antiangiogenic activity against chicken chorioallantoic membrane in dark assessed as induction of vascular occlusion at 3.5 to 7 nmol/embryo; type: functional, tissue-based
Outline: (§4)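 Fertilized chicken eggs incubated at 37 °C, 65% humidity. On EDD-9, single iv bolus into the main CAM vessel in cremophor EL 5%, EtOH 5% in saline. One minute later, a 0.02 cm2 site with 5–100 μm vessels irradiated at 510–560 nm, 40 mW/cm2 (or left dark). After 24 h, FITC-dextran/Indian ink angiography and damage scoring per Lange et al.; at least 10 embryos, mean ± SEM.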

[11] = Cellular uptake in human HSC2 cells assessed as intracellular localization in to nuclear membrane at 100 nM by spinning disk confocal microscopy; type: ADME, cell-based; details: hsc-2, 0.1 µM; outline: as §3
[12] = species on record: Gallus gallus; experiment: Antiangiogenic activity against chicken chorioallantoic membrane irradiated with 20 to 40 J/cm^2 assessed as induction of vascular occlusion at 3.5 to 7 nmol/embryo; type: functional, tissue-based; outline: as §4

## CC1=C(I)C(C)=[N+]2C1=C(CCC(=O)O)c1c(C)c(I)c(C)n1[B-]2(F)F
[1]
  Activity: 26.4%
[2]
  Activity: 3.7%
[3]
  Activity: 4.4%
[4]
  Activity: 33.8%
[5]
  Activity: 48.8%
[6]
  IC50: 570 nM
[7]
  Activity: 8.7%
[8]
  Activity: Not Active
[9]
  Activity: 89.9%
[10]
  Activity: inactive
[11]
  Activity: Not Active
[12]
  Activity: Active
